Bioassay records: PubChem, several laboratories
H69AR growth 86K – growth inhibitors of human H69AR lung tumor cells; H69AR lung tumor viability, ATP luminescence, 72 h; hits give low values; viability, % at 10 µM; AID 598; 6% of 85,000 active;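 active = viability at or below 40%; inactive = viability above 40%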;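 also: multidrug resistant small cell line overexpressing MRP-1 efflux transporter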
ERa coact pot – ER-alpha (human) coactivator binding potentiation; coactivator binding (% of control), % at 25.6 µM; 1.3% of 86,000 active; TR-FRET ERalpha-LBD/SRC-Cy5 coactivator binding, 2 h; 100 = basal binding, no effect; P03372; AID 639; in the data active = activity above about 200%;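 also: binding measured in presence of low estradiol as agonist stimulus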
Target sequence (P03372 whole entry, looked up, the tested form may be a part): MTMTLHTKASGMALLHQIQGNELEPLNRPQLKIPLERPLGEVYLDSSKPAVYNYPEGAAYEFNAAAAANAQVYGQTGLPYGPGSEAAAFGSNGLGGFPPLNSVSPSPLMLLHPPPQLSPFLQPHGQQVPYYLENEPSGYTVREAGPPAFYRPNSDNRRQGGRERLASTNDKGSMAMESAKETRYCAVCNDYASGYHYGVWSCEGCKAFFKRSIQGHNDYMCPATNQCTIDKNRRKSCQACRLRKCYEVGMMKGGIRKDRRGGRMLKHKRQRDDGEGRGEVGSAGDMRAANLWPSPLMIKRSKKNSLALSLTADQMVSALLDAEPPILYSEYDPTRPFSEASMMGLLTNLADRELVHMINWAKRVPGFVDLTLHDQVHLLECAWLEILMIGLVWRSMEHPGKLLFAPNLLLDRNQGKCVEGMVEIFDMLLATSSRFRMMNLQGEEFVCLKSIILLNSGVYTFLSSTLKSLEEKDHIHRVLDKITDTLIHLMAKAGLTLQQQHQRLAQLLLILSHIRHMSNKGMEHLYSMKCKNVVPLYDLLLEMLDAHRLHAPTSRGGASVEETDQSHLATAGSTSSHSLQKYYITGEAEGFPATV
ERa SRC1 inh – ER-alpha (human) coactivator binding inhibition | P03372 | TR-FRET ER-alpha LBD / SRC-1 peptide, estradiol-bound | inhibition, % at 25.6 µM | 1.7% of 86,000 active | AID 629; in the data active = inhibition above about 50%
ERb SRC1 inh – ER-beta (human) coactivator binding inhibition; Q92731; TR-FRET ER-beta LBD / SRC1-Cy5 peptide binding; receptor agonist-loaded with 1 µM estradiol; inhibition, % at 25.6 µM; 1.3% of 86,000 active; AID 633;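 active = compounds whose percent inhibition of the receptor-coactivator binding signal exceeds about 50% in the single-dose screen, limit read from the data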
HUVEC prolif 384 – human endothelial cell proliferation inhibition | AID 648 | HUVEC proliferation, CellTiter-Glo luminescence, 72 h; hits give low values | 1.1% of 86,000 active | viability, % at 10 µM (by protocol);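 active = viability at or below 30%; inactive = viability above 30%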
Fibroblast inh – blocks proliferation of human lung fibroblasts; LL 47 human lung fibroblast viability, ATP luminescence; hits give low values; 1.1% of 85,000 active; AID 719; viability, % at 10 µM;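 active = viability at or below 50% in the single dose screen; inactive = viability above 50%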;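 also: compound exposure lasted 72 h before the ATP readout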
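Test system: LL 47 human lung fibroblasts / Quantity: 1,150 cells in each well / Medium: IMEM growth medium with 15% fetal bovine serum / Incubation: 72 h compound exposure at 37 °C after overnight plating / Detection: CellTiter-Glo luminescence measuring cellular ATP / Read-out: % viability versus median cells-only luminescence / Benchmarks: cell-only wells, no compound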
A number is an active result; [ ] = dose if it differs, or a comment. A selection: hits, their analogues and other compounds. The true share with any hit is near 9.2%.

For COc1ccc(/C=N/n2cc(-c3ccccc3)nc2N)cc1 the results were H69AR growth 86K 18, ERa coact pot inactive, ERa SRC1 inh inactive, ERb SRC1 inh inactive, HUVEC prolif 384 inactive and Fibroblast inh inactive.
For COc1cc(C(=O)NCc2ccc(-c3nc4ccccc4o3)cc2)cc(OC)c1OC the results were H69AR growth 86K inactive, ERa coact pot inactive, ERa SRC1 inh inactive, ERb SRC1 inh inactive, HUVEC prolif 384 inactive and Fibroblast inh 45.
`CCN1N=C(c2ccccc2)Cn2c1nc1ccccc12` gave H69AR growth 86K inactive, ERa coact pot inactive, ERa SRC1 inh inactive, ERb SRC1 inh inactive, HUVEC prolif 384 inactive and Fibroblast inh inactive.
`CCOC(=O)NC1(NC2CCCCC2)Oc2ccccc2O1` gave H69AR growth 86K 21, ERa coact pot inactive, ERa SRC1 inh inactive, ERb SRC1 inh inactive and HUVEC prolif 384 inactive.
COc1ccc(-c2nnn(CC(=O)N(Cc3ccc(F)cc3)C(C(=O)NC3CCCC3)c3ccc(F)cc3)n2)cc1 (configuration not stated) was read as H69AR growth 86K 26.9, ERa coact pot inactive, ERa SRC1 inh inactive, ERb SRC1 inh inactive, HUVEC prolif 384 inactive and Fibroblast inh 12.2.
For CCCc1cc(=O)[nH]c(Nc2ccc(N3CCCCC3)cc2)n1 the results were H69AR growth 86K inactive, ERa coact pot inactive, ERa SRC1 inh inactive, ERb SRC1 inh inactive, HUVEC prolif 384 inactive and Fibroblast inh inactive.
Screening Cc1cccc(OCC(=O)N/N=C\c2cc3c(cc2[N+](=O)[O-])OCO3)c1C returned H69AR growth 86K inactive, ERa coact pot inactive, ERa SRC1 inh inactive, ERb SRC1 inh inactive, HUVEC prolif 384 inactive and Fibroblast inh inactive.
Cc1ccc(-n2c(SCC(=O)Nc3ccc4c(c3)OCCO4)nnc2-c2ccco2)cc1 was read as H69AR growth 86K 14, ERa coact pot inactive, ERa SRC1 inh inactive, ERb SRC1 inh inactive, HUVEC prolif 384 inactive and Fibroblast inh 43.
For CCOC(=O)c1[nH]c(C)c(C(=O)Nc2ccc(C)c(F)c2)c1C the results were H69AR growth 86K 20, ERa coact pot inactive, ERa SRC1 inh inactive, ERb SRC1 inh inactive, HUVEC prolif 384 inactive and Fibroblast inh inactive.
For Cc1ccc2c(c1)-c1c(cnn1CC(=O)Nc1ccccc1N1CCN(C)CC1)CO2 the results were H69AR growth 86K inactive, ERa coact pot inactive, ERa SRC1 inh inactive, ERb SRC1 inh inactive, HUVEC prolif 384 inactive and Fibroblast inh inactive.
Screening Cc1cc(Nc2ccc(Cl)cc2)n(-c2ccccc2)n1 returned H69AR growth 86K inactive, ERa coact pot inactive, ERa SRC1 inh inactive, ERb SRC1 inh inactive, HUVEC prolif 384 inactive and Fibroblast inh inactive.
For CCc1ccc(NC(=O)CSc2nnc(Cc3cccn3C)n2-c2ccc(F)cc2)cc1 the results were H69AR growth 86K inactive, ERa coact pot inactive, ERa SRC1 inh inactive, ERb SRC1 inh inactive, HUVEC prolif 384 inactive and Fibroblast inh inactive.
Screening Cc1cc(=O)[nH]c(SCC(=O)Nc2ccc(C(=O)O)cc2)n1 returned H69AR growth 86K inactive, ERa coact pot inactive, ERa SRC1 inh inactive, ERb SRC1 inh inactive, HUVEC prolif 384 inactive and Fibroblast inh inactive.
OCc1ccc(O)c2ncccc12 was read as H69AR growth 86K 22.0, ERa coact pot inactive, ERa SRC1 inh inactive, ERb SRC1 inh inactive, HUVEC prolif 384 inactive and Fibroblast inh 27.8.
Screening COC(=O)c1cc2ccccc2c(=O)s1 returned H69AR growth 86K inactive, ERa coact pot inactive, ERa SRC1 inh inactive, ERb SRC1 inh inactive, HUVEC prolif 384 inactive and Fibroblast inh inactive.
O=C1c2ccccc2C(Nc2ccc(S(=O)(=O)N3CCOCC3)cc2)N1Cc1ccco1 (configuration not stated) was read as H69AR growth 86K inactive, ERa coact pot inactive, ERa SRC1 inh inactive, ERb SRC1 inh inactive, HUVEC prolif 384 inactive and Fibroblast inh inactive.
CCn1c2ccccc2c2nc3cc(S(=O)(=O)N4CCOCC4)ccc3nc21 was read as H69AR growth 86K 6.1, ERa coact pot inactive, ERa SRC1 inh inactive, ERb SRC1 inh inactive, HUVEC prolif 384 inactive and Fibroblast inh inactive.
CC(C)(C)CC(C)(C)c1ccc(O)c(CN2CCN(CCC#N)CC2)c1 was read as H69AR growth 86K 5.8, ERa coact pot inactive, ERa SRC1 inh inactive, ERb SRC1 inh inactive, HUVEC prolif 384 inactive and Fibroblast inh inactive.
CCOc1c(OC)cccc1C1CC(=O)Nc2cc3c(cc21)OCCO3 (configuration not stated) was read as H69AR growth 86K 15, ERa coact pot inactive, ERa SRC1 inh inactive, ERb SRC1 inh inactive, HUVEC prolif 384 inactive and Fibroblast inh inactive.
`O=c1[nH]c2ccc(Cl)cc2c(=O)n1Cc1ccco1` gave H69AR growth 86K inactive, ERa coact pot inactive, ERa SRC1 inh inactive, ERb SRC1 inh inactive, HUVEC prolif 384 inactive and Fibroblast inh inactive.
For CC1CC(C)CN(S(=O)(=O)c2ccc(C(=O)NCCCn3ccnc3)cc2)C1 (configuration not stated) the results were H69AR growth 86K 2.7, ERa coact pot inactive, ERa SRC1 inh inactive, ERb SRC1 inh inactive, HUVEC prolif 384 inactive and Fibroblast inh 14.7.
CCOC(=O)N1CC=C2C(C#N)=C(N)C(C#N)(C#N)[C@H](c3ccsc3)[C@H]2C1 was read as H69AR growth 86K inactive, ERa coact pot inactive, ERa SRC1 inh inactive, ERb SRC1 inh inactive, HUVEC prolif 384 inactive and Fibroblast inh inactive.
For O=C(Nc1cccc(NC(=O)c2ccc(Br)o2)n1)c1ccc(Br)o1 the results were H69AR growth 86K inactive, ERa coact pot 258[fluorescence artefact?], ERa SRC1 inh inactive, ERb SRC1 inh inactive, HUVEC prolif 384 inactive and Fibroblast inh inactive.
Oc1ccc(COCc2ccccc2)c2cccnc12 was read as H69AR growth 86K 1.6, ERa coact pot inactive, ERa SRC1 inh inactive, ERb SRC1 inh inactive, HUVEC prolif 384 inactive and Fibroblast inh 14.2.
C/C(N)=C(/C#N)C(=O)CSc1nnc(COc2ccccc2Cl)o1 was read as H69AR growth 86K inactive, ERa coact pot inactive, ERa SRC1 inh 58, ERb SRC1 inh 59, HUVEC prolif 384 inactive and Fibroblast inh inactive.
`CCOc1ccccc1C(=O)N1CCN=C1SC` gave H69AR growth 86K inactive, ERa coact pot inactive, ERa SRC1 inh inactive, ERb SRC1 inh 87, HUVEC prolif 384 inactive and Fibroblast inh inactive.
Screening COC(=O)c1ccc(C(=O)OCc2nc3cc4ccccc4cc3[nH]2)cc1 returned H69AR growth 86K inactive, ERa coact pot inactive, ERa SRC1 inh inactive, ERb SRC1 inh inactive, HUVEC prolif 384 inactive and Fibroblast inh inactive.
Cc1cc2c(=O)n(Cc3ccco3)c(SCC(=O)N3CCCc4ccccc43)nc2s1 was read as H69AR growth 86K inactive, ERa coact pot inactive, ERa SRC1 inh inactive, ERb SRC1 inh inactive, HUVEC prolif 384 inactive and Fibroblast inh inactive.
For CCCn1nc(C(=O)OCC(=O)c2ccc3c(c2)NC(=O)CO3)c2ccccc2c1=O the results were H69AR growth 86K inactive, ERa coact pot inactive, ERa SRC1 inh 73.3, ERb SRC1 inh inactive, HUVEC prolif 384 inactive and Fibroblast inh inactive.
Screening CN1CCN(S(=O)(=O)c2ccc(Sc3nc4ccccc4[nH]3)c3nsnc23)CC1 returned H69AR growth 86K inactive, ERa coact pot inactive, ERa SRC1 inh inactive, ERb SRC1 inh inactive, HUVEC prolif 384 inactive and Fibroblast inh inactive.
Screening Oc1ccc(CN2CCCCC2)c2cccnc12 returned H69AR growth 86K 0.7, ERa coact pot inactive, ERa SRC1 inh inactive, ERb SRC1 inh inactive, HUVEC prolif 384 inactive and Fibroblast inh 3.1.
